# Assay results from ChEMBL document CHEMBL1122504, “Heterocyclic Quinones. 4. A new highly cytotoxic drug: 6,7-bis(1-aziridinyl)-5,8-quinazolinedione” (1983).
# How the values were obtained:
# P388 [1] = experiment: Median survival time of P388 lymphocytic leukemia cell line after a dose of 10 mg/kg administered perorally on Q01Dx07 treatment schedule; assay type: functional, Mus musculus; settings: route oral
# Summary of the method: (§1)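 P388 leukaemia: DBA/2 mice inoculated with 10^6 cells on day 0; treatment began day 1 at the stated route and schedule. Drug was dissolved in 0.15 M NaCl saline. The read-out was median survival time (MST, days), with toxicity taken as survivors on day 5. T/C% = treated MST/control MST × 100; ≥125% is considered significant.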
# P388 [2] = experiment: MST of treated animal over control when administered at a dose of 10 mg/kg intraperitoneally on Q01Dx05 treatment schedule; assay type: functional, Mus musculus; settings: route intraperitoneal; summary of the method: as §1
# P388 [3] = experiment: Number of survivors of P388 lymphocytic leukemia cell line on day 5/ number of treated mice at a dose of 1 i.v. injection of 15 mg/kg on Q01Dx01 treatment schedule; 5/10; assay type: functional, Mus musculus; settings: route intravenous
# B16 [4] = experiment: Median survival time of […] melanocarcinoma cell line after a dose of 5 mg/kg administered intraperitoneally on Q01Dx01 treatment schedule; assay type: functional, Mus musculus; settings: route intraperitoneal
# Summary of the method: (§2)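 B16 melanocarcinoma: C57Bl/6 mice implanted sc with cell suspension on day 0; single ip dose in 0.15 M NaCl saline given on day 1. Median survival time was recorded in days, with toxicity taken as survivors on day 5. T/C% = treated MST/control MST × 100; >125% is considered significant.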
# B16 [5] = experiment: Median survival time of […] melanocarcinoma cell line after a dose of 2.5 mg/kg administered intraperitoneally on Q01Dx01 treatment schedule; assay type: functional, Mus musculus; settings: route intraperitoneal; summary of the method: as §2
# P388 [6] = experiment: Number of survivors of P388 lymphocytic leukemia cell line on day 5/ number of treated mice at a dose of 3 ip injection of 10 mg/kg on Q04Dx03 treatment schedule; 10/10; assay type: functional, Mus musculus; settings: route intraperitoneal
# P388 [7] = experiment: Median survival time of P388 lymphocytic leukemia cell line after a dose of 15 mg/kg administered intravenously on Q01Dx01 treatment schedule; assay type: functional, Mus musculus; settings: route intravenous; summary of the method: as §1
# Salmonella typhimurium [8] = experiment: Mutagenesis test was performed at 10 uM concentration in Salmonella Typhimurium TA 98; assay type: functional, Salmonella enterica subsp. enterica serovar Typhimurium
# Summary of the method: (§3)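 Salmonella typhimurium his auxotrophs TA98 and TA100 were tested by liquid suspension without metabolic activation. Overnight Oxoid nutrient broth cultures were subcultured, grown 2 h, then exposed to drug for 5 h. Cells were washed, resuspended to A650 2.50, and plated in top agar (0.6% agar, 0.6% NaCl). His+ revertants per plate were counted after 48 h at 37 °C; values are means of three assays.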
# P388 [9] = experiment: MST of treated animal over control when administered at a dose of 20 mg/kg intraperitoneally on Q01Dx01 treatment schedule; assay type: functional, Mus musculus; settings: route intraperitoneal; summary of the method: as §1
# L1210 [10] = experiment: MST of treated animal over control when administered at a dose of 2.5 mg/kg intraperitoneally on Q01Dx09 treatment schedule in L1210 cell lines; assay type: functional, Mus musculus; settings: route intraperitoneal
# Summary of the method: (§4)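 L1210 leukaemia: DBA/2 mice inoculated ip with 10^5 cells on day 0, with ip drug in 0.15 M NaCl saline on the stated schedule. The read-out was median survival time in days, with toxicity taken as survivors on day 5. T/C% = treated MST/control MST × 100; >125% is considered significant.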
# P388 [11] = experiment: Number of survivors of P388 lymphocytic leukemia cell line on day 5/ number of treated mice at a dose of 7po injection of 15 mg/kg on Q01Dx07 treatment schedule; 10/10; assay type: functional, Mus musculus
# L1210 [12] = experiment: Number of survivors of L1210 cell line on day 5/ number of treated mice at a dose of 2 ip injection of 15 mg/kg on Q01Dx02 treatment schedule; 10/10; assay type: functional, Mus musculus; settings: route intraperitoneal
# P388 [13] = experiment: MST of treated animal over control when administered at a dose of 2.5 mg/kg intravenously on Q01Dx01 treatment schedule; assay type: functional, Mus musculus; settings: route intravenous; summary of the method: as §1
# Salmonella typhimurium [14] = experiment: Mutagenesis test was performed at 40 uM concentration in Salmonella Typhimurium TA 100; assay type: functional, Salmonella enterica subsp. enterica serovar Typhimurium; summary of the method: as §3
# L1210 [15] = experiment: Number of survivors of L1210 cell line on day 5/ number of treated mice at a dose of 9ip injection of 5 mg/kg on Q01Dx09 treatment schedule; 10/10; assay type: functional, Mus musculus
# L1210 [16] = experiment: Number of survivors of L1210 cell line on day 5/ number of treated mice at a dose of 1 i.p. injection of 10 mg/kg on Q01Dx01 treatment schedule; 10/10; assay type: functional, Mus musculus; settings: route intraperitoneal
# P388 [17] = experiment: MST of treated animal over control when administered at a dose of 10 mg/kg intraperitoneally on Q01Dx01 treatment schedule; assay type: functional, Mus musculus; settings: route intraperitoneal; summary of the method: as §1
# Salmonella typhimurium [18] = experiment: Mutagenesis test was performed at 60 uM concentration in Salmonella Typhimurium TA 98; assay type: functional, Salmonella enterica subsp. enterica serovar Typhimurium; summary of the method: as §3
# P388 [19] = experiment: Number of survivors of P388 lymphocytic leukemia cell line on day 5/ number of treated mice at a dose of 1 i.v. injection of 15 mg/kg on Q01Dx01 treatment schedule; 10/10; assay type: functional, Mus musculus; settings: route intravenous
# P388 [20] = experiment: Number of survivors of P388 lymphocytic leukemia cell line on day 5/ number of treated mice at a dose of 1 i.p. injection of 20 mg/kg on Q01Dx01 treatment schedule; 10/10; assay type: functional, Mus musculus; settings: route intraperitoneal
# Salmonella typhimurium [21] = experiment: Mutagenesis test was performed at 0.3 uM concentration in Salmonella Typhimurium TA 98; assay type: functional, Salmonella enterica subsp. enterica serovar Typhimurium; summary of the method: as §3
# L1210 [22] = experiment: Median survival time of L1210 cell line after a dose of 20 mg/kg administered intraperitoneally on Q01Dx01 treatment schedule; assay type: functional, Mus musculus; settings: route intraperitoneal; summary of the method: as §4
# Salmonella typhimurium [23] = experiment: Mutagenesis test was performed at 20 uM concentration in Salmonella Typhimurium TA 98; assay type: functional, Salmonella enterica subsp. enterica serovar Typhimurium; summary of the method: as §3
# P388 [24] = experiment: Median survival time of P388 lymphocytic leukemia cell line after a dose of 20 mg/kg administered perorally on Q01Dx07 treatment schedule; assay type: functional, Mus musculus; settings: route oral; summary of the method: as §1
# P388 [25] = experiment: Median survival time of P388 lymphocytic leukemia cell line after a dose of 5 mg/kg administered intraperitoneally on Q01Dx09 treatment schedule; assay type: functional, Mus musculus; settings: route intraperitoneal; summary of the method: as §1
# L1210 [26] = experiment: MST of treated animal over control when administered at a dose of 10 mg/kg intraperitoneally on Q01Dx01 treatment schedule in L1210 cell lines; assay type: functional, Mus musculus; settings: route intraperitoneal; summary of the method: as §4
# Salmonella typhimurium [27] = experiment: Mutagenesis test was performed at 4 uM concentration in Salmonella Typhimurium TA 100; assay type: functional, Salmonella enterica subsp. enterica serovar Typhimurium; summary of the method: as §3
# B16 [28] = experiment: MST of treated animal over control when administered at a dose of 10 mg/kg intraperitoneally on Q01Dx01 treatment schedule in B16 melanocarcinoma cell lines; assay type: functional, Mus musculus; settings: route intraperitoneal; summary of the method: as §2
# P388 [29] = experiment: Median survival time of P388 lymphocytic leukemia cell line after a dose of 2.5 mg/kg administered intravenously on Q01Dx01 treatment schedule; assay type: functional, Mus musculus; settings: route intravenous; summary of the method: as §1
# P388 [30] = experiment: MST of treated animal over control when administered at a dose of 5 mg/kg intravenously on Q01Dx01 treatment schedule; assay type: functional, Mus musculus; settings: route intravenous; summary of the method: as §1
# P388 [31] = experiment: Median survival time of P388 lymphocytic leukemia cell line after a dose of 2.5 mg/kg administered intraperitoneally on Q01Dx09 treatment schedule; assay type: functional, Mus musculus; settings: route intraperitoneal; summary of the method: as §1
# L1210 [32] = experiment: Number of survivors of L1210 cell line on day 5/ number of treated mice at a dose of 9ip injection of 2.5 mg/kg on Q01Dx09 treatment schedule; 10/10; assay type: functional, Mus musculus
# B16 [33] = experiment: Number of survivors of B16 melanocarcinoma cell line on day 5/ number of treated mice at a dose of 1 ip injection of 5 mg/kg on Q01Dx01 treatment schedule; 09/10; assay type: functional, Mus musculus; settings: route intraperitoneal
smiles,measurement,setting,value
O=C1C(N2CC2)=C(N2CC2)C(=O)c2ncncc21,MST,P388 [1],7.6 days
same,T/C,P388 [2],84%
same,Toxicity Survivors,P388 [3],5
same,MST,B16 [4],15.7 days
same,MST,B16 [5],15.7 days
same,Toxicity Survivors,P388 [6],10
same,MST,P388 [7],10.4 days
same,Revertants/plate,Salmonella typhimurium [8],89
same,T/C,P388 [9],134%
same,T/C,L1210 [10],109%
same,Toxicity Survivors,P388 [11],10
same,Toxicity Survivors,L1210 [12],10
same,T/C,P388 [13],103%
same,Revertants/plate,Salmonella typhimurium [14],461
same,Toxicity Survivors,L1210 [15],10
same,Toxicity Survivors,L1210 [16],10
same,T/C,P388 [17],118%
same,Revertants/plate,Salmonella typhimurium [18],1080
same,Toxicity Survivors,P388 [19],10
same,Toxicity Survivors,P388 [20],10
same,Revertants/plate,Salmonella typhimurium [21],84
same,MST,L1210 [22],9.4 days
same,Revertants/plate,Salmonella typhimurium [23],98
same,MST,P388 [24],7.6 days
same,MST,P388 [25],10.4 days
same,T/C,L1210 [26],114%
same,Revertants/plate,Salmonella typhimurium [27],87
same,T/C,B16 [28],91%
same,MST,P388 [29],10.4 days
same,T/C,P388 [30],103%
same,MST,P388 [31],10.4 days
same,Toxicity Survivors,L1210 [32],10
same,Toxicity Survivors,B16 [33],9
